Screening results as filed in PubChem BioAssay.
M5 antag – blocks acetylcholine activation of human M5 receptor | 360,000 tested, 0.59% active | CHO-hM5 cells, Fluo-8 calcium fluorescence, ACh EC80 | AID 624040 | inhibition, % at 3 µM;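 active means inhibition above a per-plate cutoff, the mean of that plate's test compounds plus 3 SD, cut at about 27% in these data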
CHRM5 agonist – CHRM5 agonism in calcium assay. P08912. CHO-K1 hM5 cells, Fluo-8 calcium fluorescence; 0% DMSO wells, 100% maximal acetylcholine response. activation, % at 3 µM. 360,000 tested, 0.19% active;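 active means activation above the run's mean over test compounds plus 3 SD, cut at about 23% in these data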;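 further: signal is peak over basal fluorescence ratio across the kinetic read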
CHRM4 antagonist – antagonists of human muscarinic M4 receptor (CHRM4). inhibition, % at 3 µM. 360,000 tested, 0.73% active. CHO-hM4 cells, ACh EC80, Fluo-8 calcium fluorescence. P08173. AID 624125;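 active means inhibition above its plate's cutoff, the mean inhibition of sample wells plus 3 SD, cut at about 27% in these data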
Target sequence (P08173 whole entry, looked up): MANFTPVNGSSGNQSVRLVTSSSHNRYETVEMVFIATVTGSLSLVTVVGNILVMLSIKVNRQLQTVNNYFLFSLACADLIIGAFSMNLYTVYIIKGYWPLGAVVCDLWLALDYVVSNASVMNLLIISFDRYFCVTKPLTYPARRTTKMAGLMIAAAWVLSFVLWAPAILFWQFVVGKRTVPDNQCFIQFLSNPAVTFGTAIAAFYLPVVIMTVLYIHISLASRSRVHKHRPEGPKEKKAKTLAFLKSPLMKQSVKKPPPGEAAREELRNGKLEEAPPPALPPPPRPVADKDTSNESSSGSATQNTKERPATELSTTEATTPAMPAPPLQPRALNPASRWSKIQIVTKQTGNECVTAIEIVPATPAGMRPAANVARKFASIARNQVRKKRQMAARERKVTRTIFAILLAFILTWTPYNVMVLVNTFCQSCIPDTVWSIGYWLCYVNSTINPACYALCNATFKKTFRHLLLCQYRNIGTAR
CHRM4 PAM – potentiates acetylcholine response at human M4 receptor | CHO-K1 hM4/Gqi5, Fluo-8 calcium fluorescence, ACh EC20; 0% = ACh EC20, 100% = maximal ACh | activation, % at 3 µM | 360,000 tested, 0.4% active | AID 624126;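 active means activation above its plate's cutoff, the mean activation of sample wells plus 3 SD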
M5 PAM – potentiates acetylcholine response at human M5 receptor | P08912 | CHO-K1 hM5, Fluo-8 calcium, ACh EC20 PAM; 0% = ACh EC20, 100% = ACh EC100 | activation, % at 3 µM | 360,000 tested, 0.3% active | AID 624038;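 active means activation above the run cutoff, the mean activation of all test compounds plus 3 SD, cut at about 18% in these data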
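Replicates: One well per compound, no replicates | System: Human M5 receptor in CHO-K1 cells | Benchmarks: Low control EC20 acetylcholine (0%), high control EC100 acetylcholine (100%) | Probe or stimulus: Acetylcholine, EC20 level | Times: Fluo-8 loading 80 min at 37 °C plus 30 min room temperature | Signal: Intracellular calcium via Fluo-8 fluorescence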
M4 ag – CHRM4 agonism in calcium assay; activation, % at 3 µM; CHO-K1 hM4/Gqi5, Fluo-8 calcium fluorescence; vehicle 0%, full acetylcholine response 100%; P08173; AID 624127; 360,000 tested, 0.14% active;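 active means activation above the run mean over all test wells plus 3 SD, cut at about 32% in these data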;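 further: peak over basal fluorescence ratio per well then scaled between controls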
Numbers stand for hits; i = inactive. Sampled rows, rich in hits. Any-hit rate of the full collection: about 1.8%.

SMILES	M5 antag	CHRM5 agonist	CHRM4 antagonist	CHRM4 PAM	M5 PAM	M4 ag
COc1ccc(C2NCCc3c2[nH]c2ccccc32)cc1COc1ccc(F)cc1 (stereo not given)	i	i	36.8	i	i	i
CCOCC(=O)Nc1ccccc1C(=O)O	i	i	i	26	i	i
COc1ccc(S(=O)(=O)N(C)C[C@@H]2OCc3cnnn3CCCC(=O)N([C@@H](C)CO)C[C@@H]2C)cc1	i	i	i	19.1	i	i
O=C1CCC(=O)N1N1C(=O)C2C3c4ccccc4C(c4ccccc43)C2C1=O (stereo not given)	i	i	i	i	22	i
CC1CCC(C(C)C)C(OC(=O)C[n+]2cc(-c3ccc(Cl)cc3)n3c2CCC3)C1 (stereo not given)	53	i	29	i	i	i
CCOC(=O)c1csc(NC(=O)CN2CCCCC2)n1	i	i	i	i	i	i
CCNC(=O)NC1c2ccccc2CSc2ccccc21 (stereo not given)	i	i	i	i	i	i
O=S1(=O)Nc2c(ccc3cccnc23)-c2ccccc21	31.4	i	30.1	i	i	i
CC1=CC(C)C(/C=N/N=C(N)N)C(C)C1 (stereo not given)	i	i	i	i	21	i
Cc1c(C2(O)CCCCC2)[nH]c2cnccc12	i	i	i	i	i	i
O=[N+]([O-])c1c(NCCCO)cc(Sc2nc3ccccc3s2)c2nonc12	32.1	i	74.9	i	i	i
CCc1ccc2c(c1)/C(=C/C(=O)c1cccs1)C(=O)N2	i	25	i	i	i	i
Cc1ccc(/C=N/N2CCN(Cc3cccc4ccccc34)CC2)o1	i	i	29.5	i	i	i
CCn1c(=O)c(C(=O)NNC(=O)c2ccccc2F)c(O)c2ccccc21	i	i	i	i	i	i
Cn1c(=O)c2[nH]c(CCCCCCCCc3nc4ccccc4[nH]3)nc2n(C)c1=O	i	i	29.9	i	i	i
CC(C)Cc1ccc(C(C)C(=O)Nc2nccs2)cc1 (stereo not given)	i	38	30	i	i	34
Cc1cc(C)n2[nH]c(=O)cc2n1	i	i	i	i	i	i
COc1ccc(-c2c[n+](CC(=O)N3c4ccccc4Sc4ccccc43)c3n2CCC3)cc1	41	i	53	i	i	i
CCN(CC)CCC#CC1(O)c2ccccc2-c2ccccc21	87	i	73	i	i	i
COCCN(CC(=O)Nc1cccc(C)c1C)C(=O)C1CCN(S(=O)(=O)c2ccccc2)CC1	i	i	i	i	i	i
CCCCNC(=O)C[C@@H]1C[C@@]2(C(=O)OC)CCCCC=C2N(Cc2ccc(Cl)cc2Cl)C1=O	i	i	i	i	i	i
Clc1ccc(-c2noc3c2-c2nc(Cc4cccc5ccccc45)sc2CC3)cc1	i	i	i	i	i	i
Cc1ccc(NC(=O)c2cccnc2)c([N+](=O)[O-])c1	i	i	i	i	i	i
Cn1ccnc1C1CCCCN1Cc1nc(Cc2ccccc2F)no1 (stereo not given)	i	i	82.9	i	i	i
Cc1cc(/C=C2\NC(=S)N(C)C2=O)ccc1N1CCCC1	58.9	138.5	44.9	i	i	81.8
SMILES	M5 antag	CHRM5 agonist	CHRM4 antagonist	CHRM4 PAM	M5 PAM	M4 ag
CCOC(=O)c1c(NC(=O)c2ccc(S(=O)(=O)N3CCOCC3)cc2)sc2c1CCN(C)C2	i	i	i	19	i	i
Cc1nc(Cl)sc1C(=O)O	i	i	i	33.8	i	i
CCCn1ncc(CN2CCCC(C(=O)c3cccc(OC(C)C)c3)C2)c1C (stereo not given)	i	i	65.6	i	i	i
CCCCCN1C=CC=C/C1=C\C=C(C#N)C#N	i	i	i	i	i	i
Cc1cccc(NC(=O)c2ncn3c2C(=O)N(C)CC3)c1	i	i	i	i	i	i
COc1ccc(CN(C(=O)CSc2nnc(-c3c[nH]c4ccccc34)o2)c2ccc(F)cc2)cc1OC	i	i	40.5	i	i	i
CC(C)CC(NS(=O)(=O)OCC(Cl)(Cl)Cl)c1ccccc1 (stereo not given)	i	i	30	i	i	i
COc1ccc(N2CCN(Cc3cc(=O)c(OCC(=O)NC4CCCC4)co3)CC2)cc1	i	i	i	i	i	i
CCN(CC)CC(C)(C)C(=O)/C=C/c1ccc(/C=C/C(=O)C(C)(C)CN(CC)CC)cc1	i	i	41.6	i	i	i
CCOCCCNc1ncnc2c1[nH]c1ccccc12	i	i	i	i	i	i
COc1ccc(/C(C)=N/NC(=O)c2cccc(S(=O)(=O)N3CCCC3)c2)c(O)c1	i	i	i	i	i	i
CCOC(=O)Cc1nn(Cc2ccccc2)c(=O)c2ccccc12	i	i	i	i	i	i
CCc1nn(CC(=O)NC(C)CCc2ccccc2)c(=O)c2cc3cc(F)ccc3n12 (stereo not given)	i	i	i	i	i	i
CCN(CC)c1ccc2cc(-c3nc4ccccc4[nH]3)c(=O)oc2c1	36.4	119.0	i	i	i	552.2
O=C(Nc1cccn(Cc2ccc(F)cc2)c1=O)NC1CCCCC1	i	i	i	i	i	i
Cc1ccc(CNC(=O)[C@H]2O[C@@H](n3ccc(N)nc3=O)[C@H](O)[C@@H]2O)o1	i	i	i	20	i	i
CCN(CC)CCNC(=O)c1ccc(NC(=O)Cc2ccccc2F)cc1	i	i	i	i	i	i
Cc1csc(/C(=N\O)c2csc(C)n2)n1	i	i	i	20.6	i	i
COc1ccc(C)cc1S(=O)(=O)N(CC(=O)O)c1ccccc1	i	i	i	i	i	i
C[C@H](CO)N1C[C@H](C)[C@@H](CN(C)S(=O)(=O)c2cccs2)Oc2ccc(NC(=O)Cn3cnnn3)cc2C1=O	i	i	i	i	i	i
CCN(CC(=O)Nc1ccccc1OC)C(=O)CCOc1ccc(C(C)(C)C)cc1	i	i	i	i	i	i
C=CCSc1nnc2nc3c(nn12)c1cc(C)ccc1n3CC=C	i	i	i	i	41	i
Cc1ccc(S(=O)(=O)N/N=C/c2ccc(OC3CSC3)cc2)cc1	i	38	i	i	i	42
COc1ccccc1NC(=O)Nc1nc(C(N)Cc2ccc(Cl)cc2)cs1 (stereo not given)	i	i	34	i	i	51
